Results: ChEMBL document CHEMBL5096242, “Structure-Activity Studies of 1H-Imidazo[4,5-c]quinolin-4-amine Derivatives as A3 Adenosine Receptor Positive Allosteric Modulators” (J Med Chem, 2022)
Converted amounts (≈) assume the structure as drawn. One block for each compound: values may come before it.

Legend:
[1] = Stability in human plasma assessed as compound remaining and measured after 120 mins by LC-MS/MS analysis; details: 2 h
[2] = Clearance in Wistar rat plasma at 3 mg/kg, po and measured upto 24 hrs; type: ADME, organism-based
How it was run: (§1)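 Fasted male Wistar rats (RccHan:WIST), 6–10 weeks old at acclimation, three per group. Dosing was 0.5 mg/kg i.v. in DMSO:20% HPBCD (10:90), or 1, 3 and 10 mg/kg by oral gavage in DMSO:Kolliphor EL:PBS (15:15:70). Jugular blood was taken at 0.083–24 h (stated for i.v.) into heparin, and plasma was frozen at −70 °C. Parameters came from non-compartmental analysis.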

[3] = Permeability across basolateral to apical side in human Caco-2 cells assessed as compound recovery at 10 uM measured upto 120 mins by LC-MS/MS analysis; type: ADME, cell-based; details: caco-2, 2 h
[4] = Half life in Wistar rat at 10 mg/kg, po and measured upto 24 hrs; details: in vivo
[5] = Clearance in Wistar rat assessed as parent compound remaining at 3 mg/kg, po and measured upto 24 hrs; type: ADME, organism-based; details: in vivo; how it was run: as §1
[6] = simulated gi fluid, pH 1, 2 h
[7] = Aqueous solubility of compound at pH 7.4 by PDA spectrophotometric analysis; details: buffer
[8] = Stability of the compound in simulated gastric fluid at pH 1 to 2 assessed as compound remaining at 120 mins by LC-MS/MS analysis; details: simulated gi fluid, pH 1, 2 h
[9] = target: Sigma non-opioid intracellular receptor 1 (Homo sapiens, UniProt Q99720); test: Displacement of [3H]-LSD from human sigma1 receptor expressed in human HEK293T cell membrane incubated for 90 mins by radioligand binding assay
Chain of Sigma non-opioid intracellular receptor 1 (Q99720 whole entry): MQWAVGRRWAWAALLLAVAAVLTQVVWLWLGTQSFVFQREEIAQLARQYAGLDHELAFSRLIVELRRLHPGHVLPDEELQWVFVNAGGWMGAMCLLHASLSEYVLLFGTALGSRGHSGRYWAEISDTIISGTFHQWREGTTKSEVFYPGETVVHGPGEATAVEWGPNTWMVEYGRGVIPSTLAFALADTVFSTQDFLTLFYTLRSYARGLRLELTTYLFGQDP

[10] = target: Cytochrome P450 1A2 (Homo sapiens) (UniProt P05177)
[11] = Clearance in Wistar rat plasma at 10 mg/kg, po and measured upto 24 hrs; type: ADME, organism-based; how it was run: as §1
[12] = Half life in Wistar rat at 3 mg/kg, po and measured upto 24 hrs; details: in vivo
[13] = in vivo; details: Wistar, rat, po, 3 mg/kg
[14] = target: T1, Cytochrome P450 1A2 (Homo sapiens, UniProt P05177); test: Inhibition of CYP1A2 in human liver Microsome using phenacetin as substrate in presence of NADPH by LC-MS/MS analysis
T1 sequence (P05177 whole entry): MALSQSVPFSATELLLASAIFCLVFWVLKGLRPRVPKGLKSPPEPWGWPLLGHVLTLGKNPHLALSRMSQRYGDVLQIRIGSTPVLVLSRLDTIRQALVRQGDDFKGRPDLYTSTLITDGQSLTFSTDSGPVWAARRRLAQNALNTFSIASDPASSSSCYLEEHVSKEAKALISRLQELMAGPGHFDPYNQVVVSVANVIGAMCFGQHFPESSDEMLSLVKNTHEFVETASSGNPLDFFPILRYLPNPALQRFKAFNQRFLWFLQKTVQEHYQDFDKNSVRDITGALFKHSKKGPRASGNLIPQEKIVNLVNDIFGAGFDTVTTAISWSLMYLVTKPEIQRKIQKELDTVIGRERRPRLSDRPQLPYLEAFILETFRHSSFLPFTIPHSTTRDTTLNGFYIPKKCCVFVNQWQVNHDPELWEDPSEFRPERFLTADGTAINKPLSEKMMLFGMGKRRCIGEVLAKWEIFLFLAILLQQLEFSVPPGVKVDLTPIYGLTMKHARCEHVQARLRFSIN

[15] = Cmax in Wistar rat plasma at 10 mg/kg, po and measured after 2 hrs; type: ADME, organism-based; design: time 2 hrs, dose 10 mg/kg, route po; details: in vivo; how it was run: as §1
[16] = target: Voltage-gated inwardly rectifying potassium channel KCNH2 (Homo sapiens, UniProt Q12809); test: Inhibition of human ERG stably transfected in HEK293 cells incubated for 2 hrs by TAMRA fluorescence polarization assay
Chain of Voltage-gated inwardly rectifying potassium channel KCNH2 (Q12809 whole entry): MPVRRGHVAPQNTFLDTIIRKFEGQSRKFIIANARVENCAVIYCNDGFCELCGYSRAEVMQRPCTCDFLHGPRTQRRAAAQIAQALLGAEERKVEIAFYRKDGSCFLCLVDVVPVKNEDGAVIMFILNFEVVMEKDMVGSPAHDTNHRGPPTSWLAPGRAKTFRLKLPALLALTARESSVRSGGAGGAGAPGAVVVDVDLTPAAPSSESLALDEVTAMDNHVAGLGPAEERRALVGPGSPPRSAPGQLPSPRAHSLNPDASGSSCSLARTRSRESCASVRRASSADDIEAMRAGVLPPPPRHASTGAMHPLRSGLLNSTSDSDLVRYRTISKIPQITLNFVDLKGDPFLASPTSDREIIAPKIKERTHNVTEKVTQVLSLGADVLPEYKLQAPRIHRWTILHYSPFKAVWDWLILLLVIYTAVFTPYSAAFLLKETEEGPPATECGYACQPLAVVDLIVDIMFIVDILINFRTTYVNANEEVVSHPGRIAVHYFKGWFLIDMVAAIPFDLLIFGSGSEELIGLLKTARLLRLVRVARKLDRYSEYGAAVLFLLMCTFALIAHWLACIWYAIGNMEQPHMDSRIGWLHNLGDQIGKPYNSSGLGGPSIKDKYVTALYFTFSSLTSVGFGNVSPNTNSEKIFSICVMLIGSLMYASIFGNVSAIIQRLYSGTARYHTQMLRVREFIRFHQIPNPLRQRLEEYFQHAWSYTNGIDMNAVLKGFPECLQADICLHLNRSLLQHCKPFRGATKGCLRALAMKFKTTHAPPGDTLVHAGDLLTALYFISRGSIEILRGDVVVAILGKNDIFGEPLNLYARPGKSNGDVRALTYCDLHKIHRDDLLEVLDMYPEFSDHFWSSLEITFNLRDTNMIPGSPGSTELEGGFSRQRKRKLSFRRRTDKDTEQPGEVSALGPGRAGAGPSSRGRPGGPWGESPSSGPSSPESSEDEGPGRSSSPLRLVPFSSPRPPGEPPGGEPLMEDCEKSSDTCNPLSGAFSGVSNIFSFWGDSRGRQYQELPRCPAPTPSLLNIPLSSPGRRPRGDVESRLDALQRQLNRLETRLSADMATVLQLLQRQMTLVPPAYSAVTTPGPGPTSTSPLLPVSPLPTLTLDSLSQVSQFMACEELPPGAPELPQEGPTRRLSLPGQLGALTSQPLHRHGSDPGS

[17] = Permeability across apical to basolateral side in human Caco-2 cells assessed as compound recovery at 10 uM measured upto 120 mins by LC-MS/MS analysis; type: ADME, cell-based; details: caco-2, 2 h
[18] = Microsomal stability in mouse liver microsomes assessed as parent compound remaining at 3 uM incubated for 120 mins by LC-MS/MS analysis; details: 2 h
[19] = Half life in Wistar rat at 0.5 mg/kg, iv and measured upto 24 hrs; type: ADME, organism-based; details: in vivo; how it was run: as §1
[20] = rat, microsomes, 2 h, 3 µM
[21] = mouse, microsomes, 2 h, 3 µM
[22] = Stability in rat plasma assessed as compound remaining and measured after 120 mins by LC-MS/MS analysis; details: 2 h
[23] = Microsomal stability in rat liver microsomes assessed as parent compound remaining at 3 uM incubated for 120 mins by LC-MS/MS analysis; details: 2 h
[24] = Stability of the compound in simulated intestinal fluid at pH 6 to 8 assessed as compound remaining at 120 mins by LC-MS/MS analysis; details: simulated gi fluid, pH 6, 2 h
[25] = in vivo; details: Wistar, rat, po, 10 mg/kg
[26] = Stability in mouse plasma assessed as compound remaining and measured after 120 mins by LC-MS/MS analysis; details: 2 h
[27] = Protein binding in rat plasma assessed as bound fraction at 10 uM and measured for 5 hrs by LC-MS/MS based dialysis analysis
[28] = Stability in human plasma assessed as half life and measured after 120 mins by LC-MS/MS analysis; details: 2 h
[29] = MRT in Wistar rat at 1 mg/kg, po and measured upto 24 hrs; type: ADME, organism-based; details: plasma, 3 mg/kg, in the assay text read “3 mg/kg” for “1 mg/kg”; how it was run: as §1
[30] = Stability in mouse plasma assessed as half life and measured after 120 mins by LC-MS/MS analysis; details: 2 h
[31] = Stability in rat plasma assessed as half life and measured after 120 mins by LC-MS/MS analysis; details: 2 h
[32] = simulated gi fluid, pH 6, 2 h
[33] = Tmax in Wistar rat plasma at 1 to 10 mg/kg, po and measured after 2 hrs; type: ADME, organism-based; details: dose 1-10 mg/kg; how it was run: as §1
[34] = Microsomal stability in human liver microsomes assessed as parent compound remaining at 3 uM incubated for 120 mins by LC-MS/MS analysis; details: 2 h
[35] = Clearance in Wistar rat plasma at 1 mg/kg, po and measured upto 24 hrs; type: ADME, organism-based; how it was run: as §1
[36] = target: Sigma intracellular receptor 2 (Homo sapiens, UniProt Q5BJF2); test: Displacement of [3H]-DTG from human sigma2 receptor expressed in human HEK293T cell membrane incubated for 90 mins by radioligand binding assay
Chain of Sigma intracellular receptor 2 (Q5BJF2 whole entry): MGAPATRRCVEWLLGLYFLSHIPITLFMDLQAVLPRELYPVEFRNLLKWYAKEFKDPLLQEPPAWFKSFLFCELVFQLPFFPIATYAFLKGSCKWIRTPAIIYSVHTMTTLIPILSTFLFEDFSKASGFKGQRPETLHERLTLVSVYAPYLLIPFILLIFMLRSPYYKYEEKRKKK

[37] = target: Cytochrome P450 1A2 (Homo sapiens) (UniProt P05177); remark: listed apart in the source
[38] = human, microsomes, 2 h, 3 µM
[39] = target: T2, Adenosine receptor A3 (Homo sapiens, UniProt P0DMS8)
T2 sequence (P0DMS8 whole entry): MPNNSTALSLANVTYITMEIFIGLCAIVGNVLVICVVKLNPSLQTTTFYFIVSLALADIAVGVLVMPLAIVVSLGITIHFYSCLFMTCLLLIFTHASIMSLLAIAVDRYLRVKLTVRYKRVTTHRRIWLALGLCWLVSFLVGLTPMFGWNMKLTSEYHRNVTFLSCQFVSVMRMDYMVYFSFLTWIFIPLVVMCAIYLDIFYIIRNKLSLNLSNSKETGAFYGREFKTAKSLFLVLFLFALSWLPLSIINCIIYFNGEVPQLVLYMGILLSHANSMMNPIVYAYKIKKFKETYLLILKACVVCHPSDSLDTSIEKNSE

[40] = target: Translocator protein (Homo sapiens, UniProt P30536); test: Inhibition of human TPSO receptor expressed in human HEK293T cell membrane incubated for 90 mins by radioligand binding assay
Chain of Translocator protein (P30536 whole entry): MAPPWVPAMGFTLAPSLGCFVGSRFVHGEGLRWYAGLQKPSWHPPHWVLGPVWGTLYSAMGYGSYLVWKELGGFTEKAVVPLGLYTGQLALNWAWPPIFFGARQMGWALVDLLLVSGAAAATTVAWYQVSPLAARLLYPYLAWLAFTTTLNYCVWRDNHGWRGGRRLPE

[41] = target: Mu-type opioid receptor (Homo sapiens, UniProt P35372); test: Displacement of [3H]-DAMGO from human MOR receptor expressed in human HEK293 cell membrane incubated for 90 mins by radioligand binding assay
Chain of Mu-type opioid receptor (P35372 whole entry): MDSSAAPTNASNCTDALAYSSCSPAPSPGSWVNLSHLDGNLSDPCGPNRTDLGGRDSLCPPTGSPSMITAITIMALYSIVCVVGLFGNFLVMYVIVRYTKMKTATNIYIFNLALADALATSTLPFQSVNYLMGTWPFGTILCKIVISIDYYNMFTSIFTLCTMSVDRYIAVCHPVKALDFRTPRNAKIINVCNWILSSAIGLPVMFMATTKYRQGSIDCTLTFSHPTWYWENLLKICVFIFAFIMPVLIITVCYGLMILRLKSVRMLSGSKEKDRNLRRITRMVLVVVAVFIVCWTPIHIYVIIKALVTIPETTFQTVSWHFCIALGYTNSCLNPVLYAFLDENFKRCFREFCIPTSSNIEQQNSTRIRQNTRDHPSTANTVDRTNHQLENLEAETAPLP

[42] = target: Sodium-dependent dopamine transporter (Homo sapiens, UniProt Q01959); test: Displacement of [3H]-Win35428 from human DAT receptor expressed in human HEK293T cell membrane incubated for 90 mins by radioligand binding assay
Chain of Sodium-dependent dopamine transporter (Q01959 whole entry): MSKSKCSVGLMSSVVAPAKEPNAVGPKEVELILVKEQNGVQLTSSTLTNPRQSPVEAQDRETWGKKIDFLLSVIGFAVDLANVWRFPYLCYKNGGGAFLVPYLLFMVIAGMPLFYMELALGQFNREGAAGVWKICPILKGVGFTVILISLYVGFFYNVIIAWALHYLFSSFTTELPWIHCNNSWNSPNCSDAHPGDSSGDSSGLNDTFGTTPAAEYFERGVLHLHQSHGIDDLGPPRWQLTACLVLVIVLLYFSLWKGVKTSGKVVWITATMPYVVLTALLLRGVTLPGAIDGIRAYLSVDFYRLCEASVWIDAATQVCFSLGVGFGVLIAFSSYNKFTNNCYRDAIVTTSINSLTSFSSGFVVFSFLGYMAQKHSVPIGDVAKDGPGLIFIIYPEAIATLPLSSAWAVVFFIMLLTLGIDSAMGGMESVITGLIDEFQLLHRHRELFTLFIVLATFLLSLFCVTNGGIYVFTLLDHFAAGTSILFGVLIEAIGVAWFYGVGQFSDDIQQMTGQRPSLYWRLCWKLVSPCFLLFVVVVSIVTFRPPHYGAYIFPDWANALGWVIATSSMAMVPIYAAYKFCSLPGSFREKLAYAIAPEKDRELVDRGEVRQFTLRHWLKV

[43] = Protein binding in human plasma assessed as bound fraction at 10 uM and measured for 5 hrs by LC-MS/MS based dialysis analysis
[44] = Protein binding in mouse plasma assessed as bound fraction at 10 uM and measured for 5 hrs by LC-MS/MS based dialysis analysis
[45] = target: D(3) dopamine receptor (Homo sapiens, UniProt P35462); test: Displacement of [3H]-N-methylspiperone from human D3 receptor expressed in human HEK293T cell membrane incubated for 90 mins by radioligand binding assay
Chain of D(3) dopamine receptor (P35462 whole entry): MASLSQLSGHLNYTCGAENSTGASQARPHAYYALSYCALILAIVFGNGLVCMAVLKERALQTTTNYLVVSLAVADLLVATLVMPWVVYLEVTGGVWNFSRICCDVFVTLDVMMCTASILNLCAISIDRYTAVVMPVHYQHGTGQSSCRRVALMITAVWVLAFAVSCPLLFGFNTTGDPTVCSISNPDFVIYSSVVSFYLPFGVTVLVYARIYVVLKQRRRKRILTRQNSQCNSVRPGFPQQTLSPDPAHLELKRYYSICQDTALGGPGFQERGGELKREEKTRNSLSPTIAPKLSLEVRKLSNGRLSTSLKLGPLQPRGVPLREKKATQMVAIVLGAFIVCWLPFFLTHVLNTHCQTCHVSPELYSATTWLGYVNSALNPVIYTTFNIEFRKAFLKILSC

[46] = target: Cytochrome P450 2D6 (Homo sapiens, UniProt P10635); test: Inhibition of CYP2D6 in human liver Microsome using dextromethorphan as substrate in presence of NADPH by LC-MS/MS analysis
Chain of Cytochrome P450 2D6 (P10635 whole entry): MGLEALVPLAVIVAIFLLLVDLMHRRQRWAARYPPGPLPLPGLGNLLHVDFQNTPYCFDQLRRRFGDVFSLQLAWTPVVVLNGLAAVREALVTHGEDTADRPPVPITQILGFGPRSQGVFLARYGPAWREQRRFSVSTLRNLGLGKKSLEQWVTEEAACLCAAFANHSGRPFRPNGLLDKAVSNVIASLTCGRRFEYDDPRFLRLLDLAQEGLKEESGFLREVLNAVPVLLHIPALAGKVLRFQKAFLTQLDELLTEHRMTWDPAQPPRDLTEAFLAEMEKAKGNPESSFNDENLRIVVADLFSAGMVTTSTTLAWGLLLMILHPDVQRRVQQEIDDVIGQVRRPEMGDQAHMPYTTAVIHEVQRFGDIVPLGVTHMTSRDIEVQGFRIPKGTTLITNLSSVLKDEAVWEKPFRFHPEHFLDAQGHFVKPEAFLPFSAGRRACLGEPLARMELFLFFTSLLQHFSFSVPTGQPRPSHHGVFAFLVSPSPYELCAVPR

[47] = Inhibition of CYP2C9 in mouse liver Microsome using phenacetin as substrate in presence of NADPH by LC-MS/MS analysis
[48] = Inhibition of CYP2C9 in rat liver Microsome using phenacetin as substrate in presence of NADPH by LC-MS/MS analysis
[49] = target: T3, Adenosine receptor A3 (Homo sapiens) (UniProt P0DMS8); test: Positive allosteric modulator activity in wild type human A3AR opioid receptor stably expressed in human HEK293 cell membrane assessed as increase in CI-IB-MECA induced [35S]GTPGAgammaS binding to receptor at 10 uM preincubated for 1 hrs with CI-IB-MECA further incubated with [35S]GTPGAgammaS for …; type: cell membranes; details: filed as positive allosteric modulator, time 3.0 hrs
T3 sequence (whole entry): T2 sequence (P0DMS8 whole entry)

[50] = target: 5-hydroxytryptamine receptor 2B (Homo sapiens, UniProt P41595); test: Displacement of [3H]-LSD from human 5HT2B expressed in human HEK293 cell membrane incubated for 90 mins by radioligand binding assay; type: cell membranes
Chain of 5-hydroxytryptamine receptor 2B (P41595 whole entry): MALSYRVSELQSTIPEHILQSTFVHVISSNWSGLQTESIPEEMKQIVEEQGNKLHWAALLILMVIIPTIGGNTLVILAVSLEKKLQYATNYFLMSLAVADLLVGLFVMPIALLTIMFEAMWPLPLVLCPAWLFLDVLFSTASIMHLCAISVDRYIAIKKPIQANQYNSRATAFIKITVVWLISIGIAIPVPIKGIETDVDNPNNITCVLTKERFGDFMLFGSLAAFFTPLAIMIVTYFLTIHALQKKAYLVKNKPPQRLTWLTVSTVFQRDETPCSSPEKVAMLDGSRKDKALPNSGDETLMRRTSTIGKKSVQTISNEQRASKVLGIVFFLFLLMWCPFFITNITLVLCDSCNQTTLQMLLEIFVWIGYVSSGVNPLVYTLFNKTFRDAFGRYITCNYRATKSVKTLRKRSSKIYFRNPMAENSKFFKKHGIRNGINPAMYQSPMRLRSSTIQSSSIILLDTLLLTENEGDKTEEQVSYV
How it was run: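 Off-target panel run by the NIMH PDSP. Each derivative was first screened at 10 μM in radioligand binding.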

SMILES: Clc1ccc(Nc2nc3ccccc3c3[nH]c(C4CCC=CCC4)nc23)cc1Cl
Stability [1]: 69.7%
CL/F [2]: 26.3 mL/min/kg
permeability [3]: 78%
t1/2 [4]: 2.6 h
remaining at 24 h [5]: 50%
t1/2 [6]: 3.4 h
solubility [7]: 0.39 µg/mL (≈ 0.921 µM)
Stability [8]: 69.1%
Ki [9]: 4.64 µM
IC50 [10]: 6.99 µM
CL/F [11]: 16.2 mL/min/kg
t1/2 [12]: 1.29 h
bioavailability at 24 h [13]: 28.7%
IC50 [14]: 6.99 µM
Cmax [15]: 1780 ng/mL
IC50 [16]: 6.06 µM
permeability [17]: 48.1%
Stability [18]: 76.4%
t1/2 [19]: 2.38 h
t1/2 [20]: 1.17 h
t1/2 [21]: 3.23 h
Stability [22]: 88.7%
Stability [23]: 52.1%
Stability [24]: 100%
bioavailability at 24 h [25]: 47.5%
Stability [26]: 83.5%
PPB [27]: 99.1%
t1/2 [28]: 2.65 h
MRT [29]: 3.98 h
t1/2 [30]: 11.6 h
t1/2 [31]: 9.67 h
t1/2 [32]: 9.55 h
Tmax [33]: 2 h
Stability [34]: 81.2%
CL/F [35]: 7.45 mL/min/kg
Ki [36]: 0.575 µM
IC50 [37]: 6.99 µM
t1/2 [38]: 3.33 h

SMILES: Clc1ccc(Nc2nc3ccccc3c3[nH]c(C4CCCCC4)nc23)cc1Cl
Ki [39]: 2 µM

SMILES: CCCC(CCC)c1nc2c(Nc3ccc(I)cc3)nc3ccccc3c2[nH]1
Ki [40]: 0.123 µM
Ki [36]: 0.891 µM

Stability [22]: 83.9%
SMILES: COc1ccc([C@@H]2Sc3ccccc3N(CCN(C)C)C(=O)[C@@H]2OC(C)=O)cc1 [DILTIAZEM]

SMILES: Clc1ccc(Nc2nc3ccccc3c3[nH]c([C@@H]4C[C@@H]5CCC[C@@H](C5)C4)nc23)cc1Cl
Ki [41]: 7.22 µM
Ki [42]: 0.467 µM

SMILES: CC(=O)CC(c1ccccc1)c1c(O)c2ccccc2oc1=O (stereo unspecified) [WARFARIN]
PPB [43]: 96.3%
PPB [44]: 83.6%

SMILES: CCN(CC)CCOC(=O)c1ccc(N)cc1 [PROCAINE]
Stability [1]: 0%
Stability [26]: 0%
t1/2 [30]: 0.00183 h

SMILES: Clc1ccc(Nc2nc3ccccc3c3[nH]c(C4CCCCCCCCCCC4)nc23)cc1Cl
Ki [45]: 7.63 µM

SMILES: Clc1ccc(COC(Cn2ccnc2)c2ccc(Cl)cc2Cl)c(Cl)c1 (stereo unspecified) [MICONAZOLE]
IC50 [10]: 4.55 µM
IC50 [14]: 4.55 µM
IC50 [46]: 1.64 µM
IC50 [47]: 38 µM
IC50 [48]: 38 µM
IC50 [37]: 4.55 µM

SMILES: Clc1ccc(Nc2nc3ccccc3c3[nH]c(C4CCCCCCCCCC4)nc23)cc1Cl
Ki [45]: 5.28 µM

SMILES: Ic1ccc(Nc2nc3ccccc3c3[nH]c(C4CCCCC4)nc23)cc1
Ki [45]: 0.846 µM

SMILES: Clc1ccc(Nc2nc3ccccc3c3[nH]c(C4CCCCCCCC4)nc23)cc1Cl
Ki [9]: 5.15 µM
Ki [36]: 0.907 µM

SMILES: Clc1ccc(Nc2nc3ccccc3c3[nH]c(C4CC5C=CC4CC5)nc23)cc1Cl (racemic)
Activity [49]: 100%

t1/2 [6]: 0.255 h
Stability [8]: 0%
SMILES: COc1ccc2[nH]c([S+]([O-])Cc3ncc(C)c(OC)c3C)nc2c1 (stereo unspecified) [OMEPRAZOLE]

SMILES: CCCC(CCC)c1nc2c(Nc3ccc(Cl)c(Cl)c3)nc3ccccc3c2[nH]1
Ki [9]: 1.48 µM
Ki [50]: 1.36 µM
Ki [36]: 1.36 µM
